Source: PubChem BioAssay
Activity calls are given as the source filed them.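 The calls were made as follows, unless noted: active = visual image review flags a hit and inhibition of aggregation exceeds 20%; inconclusive = visual hit but inhibition at or below 20%; inactive = no hit on visual image review.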

How the values were obtained:
[1] = inhibitors of TNFa-induced NFkB p65 translocation, primary screen, imaging, HUVEC, MLSMR starter and 10KST1 sets (AID 438;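 active = inhibition above 20% together with a positive visual image hit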;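 also: compound added about 3h40 before a 20 min TNFalpha stimulation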;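 as to inhibition: signal is the nuclear over cytoplasmic p65 intensity ratio per well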); details: HUVEC TNFa-induced p65 nuclear translocation; cell count: measured here: nuclei count (cytotoxicity indicator), at 2.08 µM; inhibition: at 2 µM, stronger effect = higher value, 0% TNFa-plus-vehicle, 100% no-TNFa wells
[2] = reduction of polyQ htt aggregates in cells – imaging, exon1htt(103Q)mCFP cells, high-content imaging, primary screen (AID 483); details: exon1htt(103Q)mCFP cell line, aggregate imaging, at 2 µM; inhibition of aggregation: stronger effect = higher value; nuclei count: measured here: cell count, toxicity;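 also: compound exposure lasted 3 days before fixation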;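 as to nuclei count: percent of the per-plate median nuclei count of sample wells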
[3] = endothelial E-selectin expression blockers – imaging, HUVEC, immunofluorescence, MLSMR starter and 10KST1 sets, primary screen (AID 487;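 active = visually confirmed hit in the image check and inhibition above 20%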;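 as to inhibition: signal is fraction of cell area covered by stained E-selectin grains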;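 as to nuclei count: 100% = median nuclei count of all wells on the same plate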); details: HUVEC TNFalpha-induced E-selectin immunofluorescence imaging, at 2 µM; inhibition: stronger effect = higher value; nuclei count: measured here: cell number, toxicity
[4] = target: Voltage-gated potassium channel subunit beta-2 (Rattus norvegicus) (UniProt P62483); assay: inhibitors of rat Kvbeta2 reductase activity – biochemical, NADPH fluorescence, primary screen (AID 622;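 active = fluorescence slope higher than the sample average by over 3 SD, cut at about -0.22 in these data, passing the limit was not always enough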;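 also: slope of raw intensity against log time taken from 70 to 1610 s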); details: recombinant KvBeta, 4-cyanobenzaldehyde reduction, at 10 µM, stronger effect = higher value
[5] = target: Voltage-gated potassium channel subunit beta-2 (Rattus norvegicus) (UniProt P62483); assay: enhancers of rat Kvbeta2 NADPH turnover – biochemical, NADPH fluorescence, primary screen (AID 623;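 active = NADPH fluorescence slope more negative than the mean of all samples by about 3 SD, 99.7% confidence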;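 also: fluorescence intensity change per second fitted from 20 to 320 s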); details: Recombinant KvBeta, NADPH fluorescence decrease slope, 10 min; at 10 µM; stronger effect = lower value
[6] = target: Muscarinic acetylcholine receptor M4 (Homo sapiens) (UniProt P08173); assay: M4-linked GIRK flux change, two-sided – cell-based, HEK293 M4/GIRK, thallium flux, BTC-AM, M4 allosteric agonist project, primary screen (AID 625;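 active = fluorescence slope after compound addition differing from the mean of all tested samples at 99.7% confidence, mostly higher but some lower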;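 also: thallium influx through GIRK channels coupled to M4 in HEK293 cells with BTC-AM dye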); details: at 10 µM, actives lie on both sides
Summary of the method: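 System: HEK293 cells with M4 receptor and GIRK channels | Incubation: Cells overnight at 37 °C, BTC-AM loading 1 h, reads 2 min total | Technique: Kinetic BTC-AM fluorescence sampled at 1 Hz, 10 s pre-addition baseline | Measure: Post-addition slope, 15–24 s, of baseline-normalized fluorescence | Control set: Carbachol positive, DMSO negative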

[7] = blockers of RIG-like receptor reporter activation – cell-based, Sendai virus stimulus, luciferase, 10K MLSCN set, TLR/RLR signaling modifier project, primary screen (AID 602276;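 active = inhibition at or above 50% at 10 µM; inactive = inhibition below 50%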;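 also: firefly luciferase from ISG56 promoter only with Renilla not read in this screen; 0% = Sendai virus plus DMSO and 100% = medium plus DMSO without virus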); details: HEK293 RL24 IRF3 luciferase reporter, at 10 µM, stronger effect = higher value
[8] = TLR3 IRF3 reporter activation blockers – cell-based, poly I:C stimulus, luciferase, 10K MLSCN set, primary screen (AID 602277;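 active = inhibition of the reporter signal at or above 50%; inactive = inhibition below 50%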); details: HEK293-TLR3 RL24 IRF3 luciferase reporter, at 10 µM, stronger effect = higher value

Chain of Muscarinic acetylcholine receptor M4 (Homo sapiens) (P08173 whole entry, looked up): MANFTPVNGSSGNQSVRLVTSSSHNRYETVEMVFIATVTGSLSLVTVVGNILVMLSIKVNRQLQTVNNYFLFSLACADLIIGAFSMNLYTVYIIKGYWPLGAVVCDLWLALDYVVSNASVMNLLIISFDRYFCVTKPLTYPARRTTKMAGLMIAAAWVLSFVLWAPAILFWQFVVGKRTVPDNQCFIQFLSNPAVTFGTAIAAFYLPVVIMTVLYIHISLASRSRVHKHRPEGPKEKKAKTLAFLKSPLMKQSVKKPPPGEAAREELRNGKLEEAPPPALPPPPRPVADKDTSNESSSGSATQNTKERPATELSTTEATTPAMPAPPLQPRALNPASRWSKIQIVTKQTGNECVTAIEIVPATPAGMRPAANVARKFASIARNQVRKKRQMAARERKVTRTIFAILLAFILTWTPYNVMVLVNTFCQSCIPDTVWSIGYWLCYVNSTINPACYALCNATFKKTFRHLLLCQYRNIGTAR
Chain of Voltage-gated potassium channel subunit beta-2 (Rattus norvegicus) (P62483 whole entry, looked up): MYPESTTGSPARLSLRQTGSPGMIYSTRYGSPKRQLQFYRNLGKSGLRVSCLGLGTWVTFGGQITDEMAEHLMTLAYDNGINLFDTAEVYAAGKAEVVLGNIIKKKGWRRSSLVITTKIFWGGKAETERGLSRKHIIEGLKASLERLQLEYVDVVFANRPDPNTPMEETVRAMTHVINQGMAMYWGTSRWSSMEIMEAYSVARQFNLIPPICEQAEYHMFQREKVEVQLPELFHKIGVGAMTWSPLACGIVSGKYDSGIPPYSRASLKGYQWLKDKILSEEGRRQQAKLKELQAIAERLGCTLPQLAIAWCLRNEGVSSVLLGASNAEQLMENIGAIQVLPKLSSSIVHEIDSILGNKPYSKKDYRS

SMILES	cell count [1]	inhibition [1]	inhibition of aggregation [2]	nuclei count [2] [%]	inhibition [3]	nuclei count [3] [%]	fluorescence slope [4]	NADPH fluorescence slope [5]	fluorescence slope [6]	inhibition [7]	inhibition [8]
CS(=O)(=O)Nc1ccc(C(=O)NCc2ccco2)cc1	499	-0.3% (inactive)	16.6% (inactive)	60	11.9% (inactive)	105	-0.571 (inactive)	1.2e-06 (inactive)	0.00586 (inactive)	5.42% (inactive)	16.9% (inactive)
CC1CCN(C(=O)CSc2nnc(-c3cccnc3)n2C2CCCCC2)CC1	463	-5.1% (inactive)	6.5% (inactive)	121	-34.6% (inactive)	134	-0.471 (inactive)	-2.5e-05 (inactive)	0.00469 (inactive)	18.4% (inactive)	16.9% (inactive)
CC(C)CCn1c(SCC#N)nc2c(sc3ccccc32)c1=O	718	-3.6% (inactive)	0.6% (inactive)	117	-60.1% (inactive)	119	-0.485 (inactive)	-2.4e-05 (inactive)	0.00662 (inactive)	6.8% (inactive)	14.8% (inactive)
CCOC(=O)c1c(NC(=O)Cn2c(C)nc3ccccc32)sc2c1CCC2	459	-6.2% (inactive)	15.3% (inactive)	102	-75.4% (inactive)	112	-0.552 (inactive)	-2.4e-05 (inactive)	0.00437 (inactive)	17.3% (inactive)	24% (inactive)
CCOC(=O)CSc1nnc(CNC(=O)c2ccc(OC)c(OC)c2)n1C	375	-8.2% (inactive)	-1.1% (inactive)	82	-73% (inactive)	128	-0.578 (inactive)	-2.7e-05 (inactive)	0.00863 (inactive)	4.54% (inactive)	21.4% (inactive)
CCOC(=O)Cc1nnc(NC(=O)CSc2nnc3c4ccccc4n(C(C)C)c3n2)s1	359	-7.7% (inactive)	-10.9% (inactive)	94.3	-158% (inactive)	90.2	-0.554 (inactive)	-3.3e-05 (inactive)	0.00407 (inactive)	18% (inactive)	25.8% (inactive)
CCOC(=O)c1cc2sccc2n1CC(=O)Nc1ccc(OC)cc1OC	550	-28.2% (inactive)	2.8% (inactive)	96.6	-22.6% (inactive)	107	-0.542 (inactive)	5.3e-06 (inactive)	0.00418 (inactive)	19% (inactive)	32.5% (inactive)
CCNC(=O)C1CC(=O)N(Cc2ccc3c(c2)OCO3)C(=Nc2ccc(OCC)cc2)S1 (stereo not drawn)	577	-3.7% (inactive)	13.6% (inactive)	108	-3.2% (inactive)	119	-0.588 (inactive)	1.7e-05 (inactive)	0.00371 (inactive)	17.9% (inactive)	21.2% (inactive)
CNC(=O)c1ccccc1NC(=O)c1c(O)c2c([nH]c1=O)CCCC2	433	16.6% (inactive)	-9.3% (inactive)	98.8	-19.5% (inactive)	108	-0.47 (inactive)	-5.8e-05 (inactive)	0.00682 (inactive)	4.16% (inactive)	16.9% (inactive)
COC(=O)c1ccccc1NC(=O)CSc1nnnn1C1CCCCC1	309	-3.7% (inactive)	-19.4% (inactive)	108	-39.4% (inactive)	81.2	-0.545 (inactive)	-3.8e-05 (inactive)	0.00503 (inactive)	3.68% (inactive)	20.1% (inactive)
O=C(NC1CCc2ccccc21)C1CCN(S(=O)(=O)c2ccc(-n3cnnn3)cc2)CC1 (stereo not drawn)	698	7.5% (inactive)	-23.2% (inactive)	118	-37.5% (inactive)	91.8	-0.553 (inactive)	1.5e-06 (inactive)	0.00483 (inactive)	15.1% (inactive)	30.1% (inactive)
CCc1cccc(NS(=O)(=O)c2c(C)n[nH]c2C)c1	679	-8.8% (inactive)	-12.8% (inactive)	124	-135% (inactive)	111	-0.465 (inactive)	-1.4e-05 (inactive)	0.00614 (inactive)	4.66% (inactive)	19.7% (inactive)
COc1ccc(-c2nnc3ccc(SC(C(C)=O)C(C)=O)nn23)cc1OC	605	-17% (inactive)	14.3% (inactive)	100	-47.2% (inactive)	94	-0.348 (inactive)	-5.5e-05 (inactive)	0.00579 (inactive)	13.7% (inactive)	13.4% (inactive)
O=C(COC(=O)c1cc(S(=O)(=O)N2CCOCC2)ccc1O)NCC1CCCO1 (stereo not drawn)	426	9.7% (inactive)	-4.1% (inactive)	88.7	-39.1% (inactive)	113	-0.345 (inactive)	5.4e-05 (inactive)	0.00615 (inactive)	15.4% (inactive)	24.6% (inactive)
Cn1c(=O)c2c(nc(NCCc3ccccc3)n2CC(=O)NCCc2ccccc2)n(C)c1=O	339	2.5% (inactive)	6.2% (inactive)	94.2	-86.4% (inactive)	105	-0.575 (inactive)	2.8e-06 (inactive)	0.00514 (inactive)	30.2% (inactive)	31.9% (inactive)
COc1ccccc1N1CCN(C(=O)CSc2nc(-c3ccccc3)cc(=O)[nH]2)CC1	284	-10.5% (inactive)	-9.2% (inactive)	114	-30.1% (inactive)	124	-0.509 (inactive)	9.3e-06 (inactive)	0.00621 (inactive)	-1.48% (inactive)	6.29% (inactive)
CC1(C)CC(=O)C(C=NCCc2ccc(S(N)(=O)=O)cc2)=C(O)C1	601	-6.1% (inactive)	-14.5% (inactive)	114	-11.3% (inactive)	102	-0.426 (inactive)	-8.3e-05 (inactive)	0.00589 (inactive)	13.2% (inactive)	20.3% (inactive)
C=CCn1c(=O)/c(=C/c2ccc(O)cc2)s/c1=C(/C#N)c1nnc2n1CCCCC2	483	-0.5% (inactive)	11.1% (inactive)	112	-5.3% (inactive)	116	-0.332 (inactive)	-4.5e-05 (inactive)	0.00728 (inactive)	17.7% (inactive)	-30% (inactive)
Cn1c(=O)oc2cc(S(=O)(=O)N3CCC(C(=O)Nc4ccc(OC(F)(F)F)cc4)CC3)ccc21	261	6.9% (inactive)	19.4% (inactive)	103	-19.6% (inactive)	75.1	-0.572 (inactive)	-1.9e-05 (inactive)	0.00653 (inactive)	12.1% (inactive)	17% (inactive)
Cn1cnnc1SCC(=O)NCc1cccc(C(F)(F)F)c1	352	1.1% (inactive)	0.1% (inactive)	116	-95.6% (inactive)	118	-0.532 (inactive)	3.5e-05 (inactive)	0.00701 (inactive)	4.51% (inactive)	3.97% (inactive)
Cc1nc2sc(C(c3cccc(F)c3)N3CCN(C(=O)c4ccco4)CC3)c(O)n2n1 (stereo not drawn)	228	-2.8% (inactive)	-3.1% (inactive)	106	-7% (inactive)	112	-0.306 (inactive)	-1.4e-05 (inactive)	0.00489 (inactive)	-14.2% (inactive)	-22.6% (inactive)
CCOC(=O)CNC(=O)c1c(C)nn(-c2ccccc2)c1Cl	389	1.9% (inactive)	0.1% (inactive)	56.2	-152% (inactive)	127	-0.571 (inactive)	-5.1e-06 (inactive)	0.00495 (inactive)	-45.3% (inactive)	99.2% (active)
O=c1c(F)cn(C2CCCO2)c(=O)n1Cc1c(F)cccc1Cl (stereo not drawn)	738	-7.1% (inactive)	-9.4% (inactive)	103	-114% (inactive)	140	-0.549 (inactive)	-1.3e-05 (inactive)	0.00479 (inactive)	5.15% (inactive)	13.2% (inactive)
Cc1ccc(NC(=O)N2CCC(c3nc4c(nnn4Cc4cccc(Cl)c4)c(=O)[nH]3)CC2)cc1	811	-4.8% (inactive)	-2.1% (inactive)	55.6	-3.8% (inactive)	124	-0.569 (inactive)	-7.6e-06 (inactive)	0.00576 (inactive)	8.55% (inactive)	21.7% (inactive)
O=C(NC1CC2CCC1C2)C1COc2ccccc2O1 (stereo not drawn)	297	-3.7% (inactive)	1.9% (inactive)	89.3	18.8% (inactive)	97.5	-0.46 (inactive)	-3.9e-05 (inactive)	0.00453 (inactive)	0.357% (inactive)	-2.86% (inactive)
Cc1nn(-c2ccccc2)c(C)c1C(=O)OCC(=O)c1c(N)n(CC(C)C)c(=O)n(C)c1=O	486	4.2% (inactive)	-2.5% (inactive)	78.8	-65.4% (inactive)	127	-0.504 (inactive)	0.000168 (inactive)	0.00552 (inactive)	4.86% (inactive)	-99.7% (inactive)
O=C1c2ccccc2NC(c2ccco2)N1O (stereo not drawn)	426	3% (inactive)	-3.7% (inactive)	110	-169% (inactive)	132	-0.579 (inactive)	-2.1e-05 (inactive)	0.006 (inactive)	8.36% (inactive)	10.8% (inactive)
CCOC(=O)N1CCC(NC(=O)C2CCCN2C(=O)OCc2ccccc2)CC1 (stereo not drawn)	861	-0.5% (inactive)	-11.6% (inactive)	120	-19.6% (inactive)	110	-0.561 (inactive)	-1.3e-05 (inactive)	0.00566 (inactive)	-11.6% (inactive)	-1.88% (inactive)
